From the RNAGym collection of RNA variant scans (doi:10.1126/science.aae0568)
Variants at the floor of the assay were thinned out.

B1: tRNA (parent)
chain: GUUCCGUUGGCGUAAUGGUAACGCGUCUCCCUCCUAAGGAGAAGACUGCGGGUUCGAGUCCCGUACGGAACG

Variants of: B1
Experiment: yeast fitness relative to wild type (ratio to wild type); higher = fitter; tRNA-Arg(CCU), competitive growth, 37 C, YPD
In short: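 Start and end populations of a pooled competition were compared by 100-nucleotide paired-end sequencing of gene amplicons. The Saccharomyces cerevisiae strains carried tRNA-Arg(CCU) gene variants at the native genomic locus, synthesised with a 3% per-site mutation rate at 69 sites, and competed in YPD at 37°C for 24 hours in six parallel replicates. Darwinian fitness relative to wild type was based on the change in genotype frequencies. Genotypes required ≥ 100 starting reads, and estimates < 0.5 were set to 0.5.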

**Q.** Which yeast fitness does the source give for GUUCCGUUAGCGUAAUGGUAACGCGUCUCCCUCCUAAGGAGCAGACUGCGGGUUCGAGUCCCGUACGGAACG [G9A A42C] here?
**A.** 0.855

**Q.** With GUUCCGUUAGCGUAAUGGUAACGCGUCUCCCUCCUAAGGAGCAGACUGCGGGUUCGAAUCCCGUACGGAACG [G9A A42C G58A] as the variant, how does the yeast fitness read?
**A.** 0.917

**Q.** For GUUCCGUUAGCGUAAUGGUAACGCGUCUCCCUCCUAAGGAGGAGACUGCGGGUUCGAGUCCCGUACGGAACG [G9A A42G], which yeast fitness is on record?
**A.** 0.96

**Q.** With GUUCCGUUAGCGUAAUGGUAACGCGUCUCCCUCCUAAGGAGGAGACUGCGGGUUCGAGUCCAGUACGGAACG [G9A A42G C62A] as the variant, how does the yeast fitness read?
**A.** ≤ 0.5

**Q.** Which yeast fitness does the source give for GUUCCGUUAGCGUAAUGGUAACGCGUCUCCCUCCUAAGGAGUAGACUGCGGGUUCGAGUCCCGUACGGAACG [G9A A42U] here?
**A.** 0.87

**Q.** With GUUCCGUUAGCGUAAUGGUAACGCGUCUCCCUCCUAAGGAGAGGACUGCGGGUUCGAGACCCGUACGGGACG [G9A A43G U59A A69G] as the variant, how does the yeast fitness read?
**A.** ≤ 0.5

**Q.** With GUUCCGUUAGCGUAAUGGUAACGCGUCUCCCUCCUAAGGAGAUGACUGCGGGUUCCAGUCCCGUACGGAACG [G9A A43U G56C] as the variant, how does the yeast fitness read?
**A.** 0.536

**Q.** With GUUCCGUUAGCGUAAUGGUAACGCGUCUCCCUCCUAAGGAGAAGCCUGCGGGUUCGAGUCCCGUACGGAACG [G9A A45C] as the variant, how does the yeast fitness read?
**A.** 0.971

**Q.** Which yeast fitness does the source give for GUUCCGUUAGCGUAAUGGUAACGCGUCUCCCUCCUAAGGAGAAGCCUGUGGGUUCGAGUCCCGUACGGAACG [G9A A45C C49U] here?
**A.** 0.643

**Q.** Which yeast fitness does the source give for GUUCCGUUAGCGUAAUGGUAACGCGUCUCCCUCCUAAGGAGAAGUCUACGGGUUCAAGUCCCGUACGGAACG [G9A A45U G48A G56A] here?
**A.** 0.701

**Q.** Which yeast fitness does the source give for GUUCCGUUAGCGUAAUGGUAACGCGUCUCCCUCCUAAGGAGAAGUCUGCGGGUUCGAGUCCCGCACGGAACG [G9A A45U U64C] here?
**A.** 0.57

**Q.** For GUUCCGUUAGCGUAAUGGUAACGCGUCUCCCUCCUAAGGAGAAGACUGCGGGUUCGCGUCCCGUACGGAACG [G9A A57C], which yeast fitness is on record?
**A.** 0.591

**Q.** For GUUCCGUUAGCGUAAUGGUAACGCGUCUCCCUCCUAAGGAGAAGACUGCGGGUUCGAGUCCCGUCCGGAACG [G9A A65C], which yeast fitness is on record?
**A.** 0.93

**Q.** Which yeast fitness does the source give for GUUCCGUUAGCGUAAUGGUAACGCGUCUCCCUCCUAAGGAGAAGACUGCGGGUUCGAGUCCCGUGCGCAACG [G9A A65G G68C] here?
**A.** 0.594

**Q.** Which yeast fitness does the source give for GUUCCGUUAGCGUAAUGGUAACGCGUCUCCCUCCUAAGGAGAAGACUGCGGGUUCGAGUCCCGUACGGAGCG [G9A A70G] here?
**A.** 1.06

**Q.** Which yeast fitness does the source give for GUUCCGUUAGAGUAAUGGUAAGGCGUCUCCCUCCCAAGGAGAAGACUGCGGGUUCGAGUCCCGUACGGAACG [G9A C11A C22G U35C] here?
**A.** ≤ 0.5

**Q.** With GUUCCGUUAGAGUAAUGGUAACGUGUCUCCCUCAUAUGGAGAAGACUGCGGGUUCGAGUCCAGUAAGGAACG [G9A C11A C24U C34A A37U C62A C66A] as the variant, how does the yeast fitness read?
**A.** ≤ 0.5

**Q.** With GUUCCGUUAGAGUAAUGGUAACGCGUCUCCCUCCUAACGCGAAGACUGCGGGUUCGAGUCCCGUACGGAACG [G9A C11A G38C A40C] as the variant, how does the yeast fitness read?
**A.** ≤ 0.5

**Q.** With GUUCCGUUAGAGUAAUGGUAACGCGUCUCCCUCCUAACGAGAAGACUGCGGGUUCGAGUGCCGUACGGAACG [G9A C11A G38C C60G] as the variant, how does the yeast fitness read?
**A.** ≤ 0.5

**Q.** Which yeast fitness does the source give for GUUCCGUUAGAGUAAUGGUAACGCGUCUCCCUCCUAAGGAGAAGACUGCGGGUUCGACUCCCGUACGGAACG [G9A C11A G58C] here?
**A.** ≤ 0.5

**Q.** With GUUCCGUUAGGGUAAUGGUAACGGGUCUCCCUCCUAAGGAGUAGACUGCGGGUUCGAGUCCCGUACGGAACG [G9A C11G C24G A42U] as the variant, how does the yeast fitness read?
**A.** ≤ 0.5

**Q.** With GUUCCGUUAGGGUAAUGGUAACGGGUACCCCUCCUAAGGAGAAGACUGCGGGUUCGAGUCCCGUUCGGAACG [G9A C11G C24G C27A U28C A65U] as the variant, how does the yeast fitness read?
**A.** ≤ 0.5

**Q.** Which yeast fitness does the source give for GUUCCGUUAGGGUAAUGGUAACGGGUCUCCCACCUAAGGAGAAGACUGCAGGUUCGAGUCUCCUACGGAACG [G9A C11G C24G U32A G50A C61U G63C] here?
**A.** ≤ 0.5

**Q.** Which yeast fitness does the source give for GUUCCGUUAGGGUAAUGGUAACGGGUCUCCCACCUAAGGAGAAGACUGCGGGUUCGACUCCCGUACGGAACG [G9A C11G C24G U32A G58C] here?
**A.** ≤ 0.5

**Q.** Which yeast fitness does the source give for GUUCCGUUAGGGUAAUGGUAACGCGUCUCCCUCCUAAGGAGAAGACUGCGGGUUGGAGUCCCCUACCGAACG [G9A C11G C55G G63C G67C] here?
**A.** 0.578

**Q.** With GUUCCGUUAGGGUAAUGGUAACGCGUCUCCCUCCUAAGGAGAAGACUGCAAGUUCGAGUCCCGUACGGAACG [G9A C11G G50A G51A] as the variant, how does the yeast fitness read?
**A.** ≤ 0.5

**Q.** Which yeast fitness does the source give for GUUCCGUUAGGGUAAUGGCAACGCGUCUCCCUCCUAAGGAGAAGACUGCGGGUUCGAGUCCCGUACAGAACG [G9A C11G U19C G67A] here?
**A.** ≤ 0.5

**Q.** For GUUCCGUUAGUGUACUGGUGACGCGUCUCCCUCCUAAGGAGAAGACUACGGGUUCGAGUGCCGUACGGAACG [G9A C11U A15C A20G G48A C60G], which yeast fitness is on record?
**A.** 0.662

**Q.** For GUUCCGUUAGUGUAAUGGUAACGCGUCUCCCUCCUCAGGAGAAGACUGCGGGUUCGGGUCCCGUUCGGAACG [G9A C11U A36C A57G A65U], which yeast fitness is on record?
**A.** ≤ 0.5

**Q.** For GUUCCGUUAGUGUAAUGGUAACGCGUCUCCCUCCUCAGGAGAAGACUGCGGGUUCGGGUCCCGUACGCAACG [G9A C11U A36C A57G G68C], which yeast fitness is on record?
**A.** ≤ 0.5

**Q.** For GUUCCGUUAGUGUAAUGGUAACGCGUCUCCCUCCUCAGGAGAAGACUGGGGGGUCGAGUCCCGUACGGAACG [G9A C11U A36C C49G U53G], which yeast fitness is on record?
**A.** ≤ 0.5

**Q.** With GUUCCGUUAGUGUAAUGGUAACGCGUCUCCCUCCUCAGGAGAAGACUCCGGGUUCGAGUCCCGUACGGAACG [G9A C11U A36C G48C] as the variant, how does the yeast fitness read?
**A.** ≤ 0.5

**Q.** For GUUCCGUUAGUGUAAUGGUAACGCGUCUCCCUCCUCAGGAGAAGACUGCGGGUUCGAGUCCCGUACGCAACG [G9A C11U A36C G68C], which yeast fitness is on record?
**A.** ≤ 0.5

**Q.** With GUUCCGUUAGUGUAAUGGUAACGCGUCUACCUCCUAAGGAGAAGACUGCGGGGUCGAGUCCCGUACGGAACG [G9A C11U C29A U53G] as the variant, how does the yeast fitness read?
**A.** ≤ 0.5

**Q.** With GUUCCGUUAGUGUAAUGGUAACGCGUCUGCCUCCUAAGGAGAAGACUGCGGGUUCGAGUCCCGUACGGAACG [G9A C11U C29G] as the variant, how does the yeast fitness read?
**A.** 0.609

**Q.** For GUUCCGUUAGUGUAAUGGUAACGCGUCUCCUUCCUAAGGAGAAGACUGCGGGUUCGAGACCCGUACGGAACG [G9A C11U C31U U59A], which yeast fitness is on record?
**A.** ≤ 0.5

**Q.** With GUUCCGUUAGUGUAAUGGUAACGCGUCUCCCUCCUAAGGAGAAGACUACGGGUUCGAGUCCCGUACGGAACG [G9A C11U G48A] as the variant, how does the yeast fitness read?
**A.** 0.715

**Q.** Which yeast fitness does the source give for GUUCCGUUAGUGUAAUGGUAACGCGUCUCCCUCCUAAGGAGAAGACUGCGGGUUCGAGUCCCGUACCGAACG [G9A C11U G67C] here?
**A.** 0.697
